ChEMBL document CHEMBL1121664, “(Acylaryloxy)acetic acid diuretics. 4. Indeno[5,4-b]furan-2-carboxylic acids” (1981)

Assays:
Pan troglodytes [1] = test: Compound was tested for the oral natriuretic activity in chimpanzee at 5 mg/kg by observing the excretion rates of sodium; µequiv of Na+/min
Rattus norvegicus [2] = test: Compound was tested for the oral natriuretic activity in female rats at the dose 27 mg/kg; mequiv of Na+ x 100 / cage; assay type: functional
Method in brief: (§1)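 Female Charles River rats (150–170 g) were kept overnight on a sugar diet with water ad libitum. Compound was dosed po in a final vehicle of 4% DMF in water with Tween 80, alongside concurrent vehicle placebo. Rats were housed three per metabolism cage and urine was collected over 0–5 h. Na+ is reported as mequiv ×100 per cage, as the geometric mean of three cages per dose.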

Rattus norvegicus [3] = test: Compound was tested for the oral natriuretic activity in female rats at the dose 9 mg/kg; mequiv of Na+ x 100 / cage; assay type: functional
Method in brief: as §1

Rattus norvegicus [4] = test: Compound was tested for the oral natriuretic activity in female rats at the dose 81 mg/kg; mequiv of Na+ x 100 / cage; assay type: functional
Method in brief: as §1

[5] = Compound was tested for the ratio of clearance of urate to clearance of inulin levels at 5 mg/kg in Chimpanzee; assay type: functional
Method in brief: (§2)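 GFR measured by iv pyrogen-free inulin. Inulin and urate clearances and Na+, K+, Cl- excretion rates measured by Auto Analyzer. Control values averaged over three 20-min periods. Compound given orally as aqueous solution via nasal catheter. Response is the mean of eight 15–20 min periods minus control, from single experiments.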

Pan troglodytes [6] = test: Compound was tested for the oral diuretic activity in chimpanzee at the dose 5 mg/kg expressed as excretion rate in microequiv of Cl-/min; assay type: functional, Urine
Method in brief: as §2

Pan troglodytes [7] = test: Compound was tested for the oral diuretic activity in chimpanzee at the dose 5 mg/kg expressed as excretion rate in microequiv of K+/min; assay type: functional, Urine
Method in brief: as §2

Pan troglodytes [8] = test: Compound was tested for the oral natriuretic activity in chimpanzee at the dose 5 mg/kg expressed as excretion rate in microequiv of Na+/min; assay type: functional
Method in brief: as §2

Rattus norvegicus [9] = test: Compound was tested for the oral natriuretic activity in female rats at the dose 3 mg/kg; mequiv of Na+ x 100 / cage; assay type: functional
Method in brief: as §1

Pan troglodytes [10] = test: Compound was tested for the oral natriuretic activity in chimpanzee at the dose 0.1 mg/kg expressed as excretion rate in microequiv of Na+/min; assay type: functional
Method in brief: as §2

Pan troglodytes [11] = test: Compound was tested for the oral diuretic activity in chimpanzee at the dose 0.1 mg/kg expressed as excretion rate in microequiv of K+/min; assay type: functional, Urine
Method in brief: as §2

Pan troglodytes [12] = test: Compound was tested for the oral diuretic activity in chimpanzee at the dose 0.1 mg/kg expressed as excretion rate in microequiv of Cl-/min; assay type: functional, Urine
Method in brief: as §2

| SMILES | Excretion rate (Rattus norvegicus [2]) | Excretion rate (Rattus norvegicus [3]) | Excretion rate (Rattus norvegicus [4]) | Ratio [5] | Excretion rate (Pan troglodytes [6]) | Excretion rate (Pan troglodytes [7]) | Excretion rate (Pan troglodytes [8]) | Excretion rate (Rattus norvegicus [9]) | other results |
| --- | --- | --- | --- | --- | --- | --- | --- | --- | --- |
| NS(=O)(=O)c1cc(C(=O)O)c(NCc2ccco2)cc1Cl [FUROSEMIDE] | 125 | 7 | 244 | -0.02 |  |  |  |  | Excretion rate (Pan troglodytes [1]): 1040 µequiv/min |
| CC1(C2CCCC2)Cc2cc(OCC(=O)O)c(Cl)c(Cl)c2C1=O (centres undefined) |  |  |  | 0.2 | 367 | 64 | 425 |  |  |
| CCC1C(=O)c2c(Cl)c(Cl)c3c(c2C1c1ccccc1)CC(C(=O)O)O3 (centres undefined) | 82 | 109 | 87 | 0.16 |  |  | 820 | 94 |  |
| CC1(c2ccccc2)Cc2c3c(c(Cl)c(Cl)c2C1=O)O[C@H](C(=O)O)C3 (some centres undefined) | 281 | 267 | 388 | 0.09 |  |  |  | 189 | Excretion rate (Pan troglodytes [10]): 1305; Excretion rate (Pan troglodytes [11]): 88; Excretion rate (Pan troglodytes [12]): 1532 |
| CCCN(CCC)S(=O)(=O)c1ccc(C(=O)O)cc1 [PROBENECID] |  |  |  | 0.05 |  |  |  |  |  |
| NS(=O)(=O)c1cc2c(cc1Cl)NCNS2(=O)=O [HYDROCHLOROTHIAZIDE] |  | 112 |  |  | 198 | 73 | 144 |  |  |
| O=C(O)[C@H]1Cc2c3c(c(Cl)c(Cl)c2O1)C(=O)C1(CCCC1)C3 (stereo in doubt; 4d) | 349 |  | 432 |  | 1990 | 274 |  |  | Excretion rate (Rattus norvegicus [3]; 9 mg/kg): 323; Ratio ([5]; 5 mg/kg): 0; Excretion rate (Rattus norvegicus [9]; 3 mg/kg): 224; Excretion rate (Pan troglodytes [8]; 5 mg/kg): 1500 |
| CC1(C2CCCC2)Cc2c3c(c(Cl)c(Cl)c2C1=O)O[C@@H](C(=O)O)C3 (some centres undefined) | 279 | 223 | 340 | -0.04 | 614 | 63 | 437 | 127 |  |
| O=C(O)COc1cc2c(c(Cl)c1Cl)C(=O)C1(CCCC1)C2 |  |  |  | 0.14 | 399 | 42 | 321 |  |  |
| CCCC1Cc2c3c(c(C)c(C)c2C1=O)OC(C(=O)O)C3 (centres undefined) |  |  |  | 0.01 |  |  | 252 |  |  |
| CCCC1Cc2c(c(C)c(C)c3oc(C(=O)O)cc23)C1=O (centres undefined) | 32 | 16 | 28 | 0.01 |  |  | 0 | 15 |  |
| CC1(c2ccccc2)Cc2cc(OCC(=O)O)c(Cl)c(Cl)c2C1=O (centres undefined) [INDACRINONE] | 129 | 97 | 189 | 0.38 | 539 | 108 | 409 | 86 |  |
